In ChEMBL document CHEMBL1148498, “Diphenylmethane skeleton as a multi-template for nuclear receptor ligands: preparation of FXR and PPAR ligands” (Bioorg Med Chem Lett, 2006) one finds Activity and EC50 data, which are given here for 4 molecules.

Assay [1] deals with T1, Retinoic acid receptor RXR-alpha (Homo sapiens) (UniProt P19793).
T1 sequence (whole entry): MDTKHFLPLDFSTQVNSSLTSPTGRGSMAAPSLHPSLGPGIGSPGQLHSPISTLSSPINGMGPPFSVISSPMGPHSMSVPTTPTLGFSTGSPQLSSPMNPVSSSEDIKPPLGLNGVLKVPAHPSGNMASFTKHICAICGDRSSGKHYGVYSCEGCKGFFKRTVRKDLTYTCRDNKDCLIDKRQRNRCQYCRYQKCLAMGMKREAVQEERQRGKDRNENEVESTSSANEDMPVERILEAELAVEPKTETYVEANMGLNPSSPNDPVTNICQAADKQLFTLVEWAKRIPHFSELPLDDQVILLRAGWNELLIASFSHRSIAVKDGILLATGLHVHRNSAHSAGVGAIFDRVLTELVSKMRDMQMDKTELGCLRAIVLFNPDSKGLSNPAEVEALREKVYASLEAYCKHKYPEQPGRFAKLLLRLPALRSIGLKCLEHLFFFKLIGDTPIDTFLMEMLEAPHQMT
Nature of the assay: Activity at human recombinant RXRalpha by transactivation of TK-MH100x4-LUC reporter gene in HEK293 cells at 10 uM. In kind it is cell-based.

Assay [2] deals with T2, Vitamin D3 receptor (Homo sapiens) (UniProt P11473).
T2 sequence (whole entry): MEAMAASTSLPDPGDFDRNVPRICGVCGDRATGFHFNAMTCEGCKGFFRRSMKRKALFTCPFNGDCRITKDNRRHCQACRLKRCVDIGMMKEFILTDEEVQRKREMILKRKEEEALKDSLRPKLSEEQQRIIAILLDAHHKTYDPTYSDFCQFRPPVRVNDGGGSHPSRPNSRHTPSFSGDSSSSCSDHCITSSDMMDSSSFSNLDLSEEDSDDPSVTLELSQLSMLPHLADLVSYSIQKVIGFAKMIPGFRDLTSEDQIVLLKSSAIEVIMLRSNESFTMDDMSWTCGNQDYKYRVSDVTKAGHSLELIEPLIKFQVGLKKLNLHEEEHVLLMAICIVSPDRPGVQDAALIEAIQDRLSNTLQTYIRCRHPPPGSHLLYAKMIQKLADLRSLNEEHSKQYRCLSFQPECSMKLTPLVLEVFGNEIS
Put plainly: Activity at human recombinant VDR by transactivation of TK-MH100x4-LUC reporter gene in HEK293 cells at 10 uM. In kind it is cell-based.

Assay [3] concerns the target T3, Retinoic acid receptor alpha (Homo sapiens) (UniProt P10276).
T3 sequence (whole entry): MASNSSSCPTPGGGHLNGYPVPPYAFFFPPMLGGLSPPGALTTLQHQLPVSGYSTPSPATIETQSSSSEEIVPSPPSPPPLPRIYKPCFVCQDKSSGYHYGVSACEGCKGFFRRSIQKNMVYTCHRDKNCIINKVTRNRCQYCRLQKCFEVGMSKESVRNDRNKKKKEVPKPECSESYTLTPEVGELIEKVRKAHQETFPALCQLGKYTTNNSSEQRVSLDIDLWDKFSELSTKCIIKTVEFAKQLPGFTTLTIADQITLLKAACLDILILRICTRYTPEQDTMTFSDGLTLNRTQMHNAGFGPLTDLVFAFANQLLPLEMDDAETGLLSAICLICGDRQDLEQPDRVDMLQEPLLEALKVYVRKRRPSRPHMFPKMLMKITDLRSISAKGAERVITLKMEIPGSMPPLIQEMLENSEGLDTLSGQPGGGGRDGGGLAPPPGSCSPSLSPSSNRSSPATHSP
Put plainly: Activity at human recombinant RARalpha by transactivation of TK-MH100x4-LUC reporter gene in HEK293 cells at 10 uM. In kind it is cell-based. In general terms: Reporter assays use an easily measured gene product as a stand-in for the process of interest.

Assay [4] addresses T4, Peroxisome proliferator-activated receptor delta (Homo sapiens) (UniProt Q03181).
T4 sequence (whole entry): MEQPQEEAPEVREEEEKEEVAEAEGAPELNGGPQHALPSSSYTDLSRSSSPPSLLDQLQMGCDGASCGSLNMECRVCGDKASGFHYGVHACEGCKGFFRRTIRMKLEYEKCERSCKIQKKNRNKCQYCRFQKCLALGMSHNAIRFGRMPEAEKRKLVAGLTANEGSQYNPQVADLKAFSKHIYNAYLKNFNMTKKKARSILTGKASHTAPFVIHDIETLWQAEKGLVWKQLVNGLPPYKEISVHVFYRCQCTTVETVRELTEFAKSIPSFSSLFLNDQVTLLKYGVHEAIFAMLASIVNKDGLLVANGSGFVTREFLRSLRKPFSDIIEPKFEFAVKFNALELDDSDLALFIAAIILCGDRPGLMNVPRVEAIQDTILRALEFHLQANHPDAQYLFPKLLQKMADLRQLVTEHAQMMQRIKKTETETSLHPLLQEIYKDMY
Nature of the assay: Activity at human recombinant PPARdelta by transactivation of TK-MH100x4-LUC reporter gene in HEK293 cells at 10 uM. In kind it is cell-based.

Assay [5] concerns the target T5, Bile acid receptor (Homo sapiens) (UniProt Q96RI1).
T5 sequence (whole entry): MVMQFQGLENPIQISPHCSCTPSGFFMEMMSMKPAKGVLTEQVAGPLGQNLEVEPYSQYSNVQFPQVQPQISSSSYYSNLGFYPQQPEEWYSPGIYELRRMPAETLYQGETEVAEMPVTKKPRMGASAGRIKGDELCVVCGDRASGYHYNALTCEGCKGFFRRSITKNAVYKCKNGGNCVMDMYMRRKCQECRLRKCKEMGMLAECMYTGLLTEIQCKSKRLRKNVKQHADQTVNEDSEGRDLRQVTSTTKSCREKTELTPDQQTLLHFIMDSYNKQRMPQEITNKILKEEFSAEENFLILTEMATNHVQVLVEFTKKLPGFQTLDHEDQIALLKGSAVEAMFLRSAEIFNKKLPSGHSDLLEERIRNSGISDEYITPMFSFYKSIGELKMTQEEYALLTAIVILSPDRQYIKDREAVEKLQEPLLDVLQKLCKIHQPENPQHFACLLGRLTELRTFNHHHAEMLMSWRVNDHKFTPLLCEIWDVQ
Put plainly: Activity at human recombinant FXR by transactivation of TK-MH100x4-LUC reporter gene in HEK293 cells at 10 uM. The format is cell-based.

Assay [6] concerns the target T6, Peroxisome proliferator-activated receptor alpha (Homo sapiens) (UniProt Q07869).
T6 sequence (whole entry): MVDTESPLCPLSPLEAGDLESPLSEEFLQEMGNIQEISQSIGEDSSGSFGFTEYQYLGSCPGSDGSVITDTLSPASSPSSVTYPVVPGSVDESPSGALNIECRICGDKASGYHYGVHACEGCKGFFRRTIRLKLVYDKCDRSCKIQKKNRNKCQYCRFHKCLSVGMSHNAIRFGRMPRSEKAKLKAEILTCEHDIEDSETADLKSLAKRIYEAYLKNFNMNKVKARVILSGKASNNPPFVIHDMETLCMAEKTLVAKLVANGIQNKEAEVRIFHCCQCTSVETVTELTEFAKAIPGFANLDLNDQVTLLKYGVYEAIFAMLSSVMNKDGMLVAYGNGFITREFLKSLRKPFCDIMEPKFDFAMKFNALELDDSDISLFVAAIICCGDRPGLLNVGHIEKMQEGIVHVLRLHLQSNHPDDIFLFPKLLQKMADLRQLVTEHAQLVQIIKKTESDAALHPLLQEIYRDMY
Nature of the assay: Activity at human recombinant PPARalpha by transactivation of TK-MH100x4-LUC reporter gene in HEK293 cells at 10 uM. The format is cell-based.

Assay [7] addresses T7, Peroxisome proliferator-activated receptor gamma (Homo sapiens) (UniProt P37231).
T7 sequence (whole entry): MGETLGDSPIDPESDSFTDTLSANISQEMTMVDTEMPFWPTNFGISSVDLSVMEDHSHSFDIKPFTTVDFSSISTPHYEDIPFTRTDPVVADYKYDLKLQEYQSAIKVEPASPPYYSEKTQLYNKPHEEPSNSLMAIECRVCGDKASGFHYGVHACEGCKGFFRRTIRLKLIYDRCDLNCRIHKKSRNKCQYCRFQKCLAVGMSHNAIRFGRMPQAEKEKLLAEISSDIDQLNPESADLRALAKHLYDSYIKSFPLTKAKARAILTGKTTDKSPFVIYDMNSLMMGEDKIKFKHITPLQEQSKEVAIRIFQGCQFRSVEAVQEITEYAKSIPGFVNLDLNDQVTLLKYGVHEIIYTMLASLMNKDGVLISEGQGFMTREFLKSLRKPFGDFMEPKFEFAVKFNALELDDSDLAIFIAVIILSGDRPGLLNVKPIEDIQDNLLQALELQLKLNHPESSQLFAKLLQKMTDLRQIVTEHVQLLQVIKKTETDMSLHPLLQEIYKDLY
Nature of the assay: Activity at human recombinant PPARgamma by transactivation of TK-MH100x4-LUC reporter gene in HEK293 cells at 10 uM. The format is cell-based.

The target in assay [8] is T8, Bile acid receptor (Homo sapiens, UniProt Q96RI1).
T8 sequence (Q96RI1 whole entry): T5 sequence (whole entry)
Put plainly: (§1) Agonist activity at human recombinant FXR by transactivation of TK-MH100x4-LUC reporter gene in HEK293 cells. The format is functional, cell-based.

For assay [9], the target named is T9, Oxysterols receptor LXR-alpha (Homo sapiens) (UniProt Q13133).
T9 sequence (whole entry): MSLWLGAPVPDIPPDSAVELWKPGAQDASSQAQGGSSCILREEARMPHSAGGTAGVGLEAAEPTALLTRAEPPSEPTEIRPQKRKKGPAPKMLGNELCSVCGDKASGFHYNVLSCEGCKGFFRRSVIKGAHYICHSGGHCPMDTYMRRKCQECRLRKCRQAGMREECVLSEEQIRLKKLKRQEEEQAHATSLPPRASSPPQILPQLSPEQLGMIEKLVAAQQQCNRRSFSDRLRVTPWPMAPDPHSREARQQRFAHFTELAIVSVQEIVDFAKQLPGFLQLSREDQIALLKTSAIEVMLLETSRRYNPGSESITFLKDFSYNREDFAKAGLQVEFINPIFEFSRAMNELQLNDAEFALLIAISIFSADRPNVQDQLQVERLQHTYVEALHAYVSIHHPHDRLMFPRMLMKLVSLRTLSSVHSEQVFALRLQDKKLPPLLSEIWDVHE
Put plainly: Activity at human recombinant LXRalpha by transactivation of TK-MH100x4-LUC reporter gene in HEK293 cells at 10 uM. The format is cell-based.

For assay [10], the target named is T10, Peroxisome proliferator-activated receptor alpha (Homo sapiens, UniProt Q07869).
T10 sequence (Q07869 whole entry): T6 sequence (whole entry)
Put plainly: Agonist activity at human recombinant PPARalpha by transactivation of TK-MH100x4-LUC reporter gene in HEK293 cells. The format is functional, cell-based. Summed up:
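GAL4 fusion of the human PPARα receptor (CMX-GAL4N-hPPARα) with the TK-MH100x4-LUC reporter, plus CMX β-galactosidase for normalization. HEK293 cells were grown in DMEM with 5% FBS at 37 °C and 5% CO2 and transfected by calcium phosphate coprecipitation. Compounds were added 8 h after transfection. Luciferase was read by luminometer, normalized to β-galactosidase, and averaged over three repeat experiments.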

Assay [11] deals with T5, Bile acid receptor (Homo sapiens). The assay is described as §1. In kind it is functional, cell-based.

Structures are written as SMILES. Calls of active or inactive are those of the source. The rule behind the calls is not given here.

As to `CCC(CC)(c1ccc(OCC(=O)O)c(C)c1)c1ccc(OCc2c(-c3c(Cl)cccc3Cl)noc2C(C)C)c(C)c1`, the outcome in assay [1], in assay [2], in [3], in assay [4], in assay [6] and in assay [7] was inactive. Moreover, the outcome in [9] was inactive. Also, the outcome in assay [5] was Active. For the same molecule, the EC50 (usually the concentration giving half of the maximal effect) in assay [8] is 3.4 µM.

Turning to `CCC(Oc1ccc(C2(c3ccc(OC(CC)C(=O)O)c(C)c3)CCCCC2)cc1C)C(=O)O` (stereo not given), the EC50 in [10] turned out to be 3.5 µM. For the same molecule, the result in assay [1], in assay [2], in [3], in assay [4], in [5] and in assay [7] was inactive. The result in assay [9] was inactive. For the same molecule, the result in assay [6] was Active.

On to `CCC(CC)(c1ccc(NCC(O)CO)c(C)c1)c1ccc(OCc2c(-c3c(Cl)cccc3Cl)noc2C(C)C)c(C)c1` (stereo not given), for which the outcome in assay [11] was Active.

For `CC(C)(Oc1ccc(C(=O)c2ccc(Cl)cc2)cc1)C(=O)O` [FENOFIBRIC ACID], in [10], the EC50 amounted to 9.2 µM.
